Hits are enriched below; roughly 2.3% of the tested compounds scored in any of these assays.
TRPC4 inh = inhibitors of mouse TRPC4 channel | B-score at 10 µM | HEK293 TRPC4beta/mu-opioid, DAMGO-evoked Fluo4 calcium flux; hits give low values | Q9QUQ5 | hit rate 0.39% among 300,000;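 active = B-score over 3 SD under the library average, no early fluorescence shift, positive overall ratio signal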
Target sequence (Q9QUQ5 whole entry, looked up): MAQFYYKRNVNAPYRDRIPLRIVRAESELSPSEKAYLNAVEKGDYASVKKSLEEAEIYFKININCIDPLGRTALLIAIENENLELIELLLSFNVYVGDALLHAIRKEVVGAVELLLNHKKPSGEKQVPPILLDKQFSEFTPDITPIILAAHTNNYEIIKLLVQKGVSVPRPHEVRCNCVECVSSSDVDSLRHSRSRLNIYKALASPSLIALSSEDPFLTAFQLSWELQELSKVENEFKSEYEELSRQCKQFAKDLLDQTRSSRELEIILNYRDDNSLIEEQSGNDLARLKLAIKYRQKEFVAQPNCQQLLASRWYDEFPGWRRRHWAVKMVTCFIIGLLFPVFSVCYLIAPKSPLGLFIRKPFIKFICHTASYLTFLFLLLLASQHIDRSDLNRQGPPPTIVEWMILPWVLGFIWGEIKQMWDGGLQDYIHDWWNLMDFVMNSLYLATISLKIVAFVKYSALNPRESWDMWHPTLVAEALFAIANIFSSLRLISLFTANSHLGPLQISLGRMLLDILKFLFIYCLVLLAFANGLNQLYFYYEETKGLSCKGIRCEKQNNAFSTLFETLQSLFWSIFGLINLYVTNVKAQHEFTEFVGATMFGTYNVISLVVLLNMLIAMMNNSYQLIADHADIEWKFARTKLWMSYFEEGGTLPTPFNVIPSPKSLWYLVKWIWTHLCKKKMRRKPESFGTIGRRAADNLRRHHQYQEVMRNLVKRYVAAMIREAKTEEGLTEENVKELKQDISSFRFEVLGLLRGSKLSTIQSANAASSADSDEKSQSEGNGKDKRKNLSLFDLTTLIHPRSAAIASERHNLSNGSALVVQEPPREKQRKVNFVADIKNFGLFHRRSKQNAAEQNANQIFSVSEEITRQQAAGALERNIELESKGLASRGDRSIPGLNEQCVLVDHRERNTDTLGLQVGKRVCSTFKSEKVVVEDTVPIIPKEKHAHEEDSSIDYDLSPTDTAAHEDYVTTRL
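Assay system: Stable TRPC4beta/mu-opioid receptor HEK293 cells | Reagent: DAMGO in two steps, submaximal then maximal | Compound dosing: Single concentration per test compound | Signal: Fluo4 Ca2+ flux fluorescence | Evaluation: Per-well B score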
TRPC4 potent = TRPC4 (mouse) allosteric potentiation; Q9QUQ5; HEK293 TRPC4beta/mu-opioid, DAMGO EC20, Fluo-4 Ca2+ flux; hits give high values; B-score at 10 µM; hit rate 0.42% among 310,000; AID 2227;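 active = B-score of calcium response area above 5 SD of library B-scores, with initial fluorescence ratio within 5 SD of library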;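 also: B-score of integrated fluorescence ratio over time as area under calcium response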
TRPC6 inh = inhibitors of mouse TRPC6 channel; HEK293-TRPC6, membrane potential dye, ACh-evoked depolarization; hits give low values; B-score at 10 µM; hit rate 1.1% among 310,000; AID 2553;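 active = B-score under library mean minus 3 SD, initial fluorescence not abnormally high, positive integrated signal ratio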;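 also: B-score derived from integrated fluorescence ratio over the kinetic read; more negative B-score means stronger inhibition of depolarization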
TRPC4 act = TRPC4 (mouse) channel activation; Q9QUQ5; HEK293 TRPC4beta/mu-opioid, Fluo4 calcium fluorescence; hits give high values; B-score at 10 µM; hit rate 0.49% among 310,000;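 active = B-score above 5 SD of library B-scores, and initial fluorescence ratio not above library mean plus 5 SD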;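 also: positive B-score marks a calcium rise read as TRPC4 activation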
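System – HEK293 cells stably co-expressing mouse TRPC4beta and mu-opioid receptor · Signal – Fluo4 calcium-sensitive dye fluorescence, kinetic, 1 Hz baseline · Benchmarks – buffer (low) and maximal DAMGO (high) · Read-out – B score of integrated fluorescence ratio per well · Incubation – dye loading 45 min room temperature, 110 s kinetic read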
TRPC6 activator = activators of mouse TRPC6 channel | Q61143 | HEK293-TRPC6 membrane potential dye fluorescence; hits give high values | B-score at 10 µM | hit rate 0.13% among 310,000 | AID 2550;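 active = B-score of the integrated fluorescence ratio above library mean plus 3 SD, and starting fluorescence ratio within library mean plus 5 SD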;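 also: higher score means more depolarization so channel activation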
TRPC4 sel inh 2 = second check of whether TRPC6 inhibitors also affect mouse TRPC4; shares compounds with TRPC6 inh; HEK293 TRPC4/MOR, membrane potential dye fluorescence; channel activated by saturating DAMGO dose; inhibition, % at 10 µM; hit rate 42% among 920; AID 2776;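 active = compounds whose fluorescence signal differed from control wells by over 3 SD, either direction, in both duplicate plates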
TRPC4 spec = selectivity of TRPC6 inhibitors: effect on mouse TRPC4; shares compounds with TRPC6 inh; HEK293 TRPC4/mu-opioid, membrane potential fluorescence; activity change, negative = inhibition, % at 10 µM; hit rate 61% among 920; AID 2777;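 active = rise or fall in signal beyond 3 SD of buffer-only wells in both replicate plates, either sign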;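 also: integrated kinetic ratio of fluorescence range over baseline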
HEK293 MPD ctr 2-1 = second counter-screen for TRPC6 inhibitors: parental HEK293 cells; shares compounds with TRPC6 inh; parental HEK293 membrane potential dye fluorescence; maximal acetylcholine challenge after compound addition; signal change vs control, % at 10 µM; hit rate 31% among 920; AID 2779;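 active = membrane potential signal moving either way by over 3 SD of the maximum-effect control, in both duplicate plates, meaning non-specific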
HEK293 MPD ctr-1 = counter-screen for TRPC6 inhibitors: effect in parental HEK293 cells. shares compounds with TRPC6 inh. parental HEK293 membrane potential dye fluorescence. hit rate 60% among 920. membrane potential signal change, % at 10 µM. AID 2780;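 active = membrane potential signal shifting up or down by more than 3 SD of buffer-only wells, on both duplicate plates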
HEK293 MPD ctr-2 = parental HEK293 nonspecific activity of TRPC6 modulators | shares compounds with TRPC6 inh | membrane potential dye fluorescence | membrane potential signal change, % at 10 µM | hit rate 51% among 2,400 | AID 488924;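 active = membrane potential signal moves up or down beyond 5 SD from buffer-only wells, on both duplicate plates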
HEK293 MPD ctr 2-2 = second check of TRPC6 modulator effects in parental HEK293 cells | AID 488926 | inhibition, % at 10 µM | hit rate 14% among 2,400 | shares compounds with TRPC6 inh | membrane potential dye fluorescence; after compound, maximal acetylcholine stimulation;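 active = membrane potential signal drops by more than 5 SD from the mean control signal, in both duplicate plates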;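 also: plate controls were acetylcholine ECmax control wells for no effect and buffer only wells for full effect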
TRPC4 ctr mod = mouse TRPC4 off-target activity of TRPC6 modulators | shares compounds with TRPC6 inh | HEK293 TRPC4/mu-opioid, membrane potential fluorescence | percent change from control (negative = decrease, positive = increase), % at 10 µM | hit rate 69% among 2,400 | AID 488927;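 active = membrane potential signal moved up or down beyond 5 SD of buffer control wells, in both duplicate plates, actives on both sides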;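 also: plate controls were assay buffer wells for no effect and DAMGO maximal-effect wells for full effect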
TRPC4 ctr inh 2 = mouse TRPC4 off-target activity of TRPC6 modulators, second screen. inhibition, % at 10 µM. shares compounds with TRPC6 inh. hit rate 55% among 2,400. HEK293 TRPC4/mu-opioid, membrane potential dye fluorescence; stimulated with maximal-effect DAMGO. AID 488928;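 active = drop in membrane potential signal beyond 5 SD of the control wells in both duplicate plates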;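 also: TRPC4 counter screen for TRPC6 hits run under conditions tuned for TRPC6 not TRPC4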
TRPC6 block conf = mouse TRPC6 inhibitor confirmation. inhibition, % at 10 µM. AID 488960. HEK293-TRPC6, membrane potential dye, ACh-evoked depolarization. shares compounds with TRPC6 inh. hit rate 43% among 3,300;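 active = fluorescence ratio falls more than 5 SD below the full-stimulation control mean, in both duplicate runs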;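 also: integrated fluorescence ratio of peak minus minimum over baseline after agonist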
TRPC6 act confirm = confirmation of mouse TRPC6 activators. HEK293-TRPC6 membrane potential dye fluorescence, FDSS. AID 488961. hit rate 11% among 2,800. activation, % at 10 µM. shares compounds with TRPC6 inh;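 active = ratio signal rise beyond 5 SD above unstimulated control wells' mean, seen in both duplicate runs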;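 also: plate controls were buffer EC0 wells for no effect and acetylcholine ECmax response for full effect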
* hit, by the source's call; i = inactive; / = no result given.

SMILES	TRPC4 inh	TRPC4 potent	TRPC6 inh	TRPC4 act	TRPC6 activator	HEK293 MPD ctr-2	HEK293 MPD ctr 2-2	TRPC4 ctr mod	TRPC4 ctr inh 2	TRPC6 block conf	TRPC6 act confirm	others
Cn1c(-c2ccccc2)cnc1NCc1cc2c(cc1[N+](=O)[O-])OCO2	i	i	-5.6*	i	i	i	i	-24%*	68%*	i	i
CSCCC(NC(=O)c1ccccc1Cl)C(=O)Nc1ccc(C)c(S(=O)(=O)N2CCOCC2)c1 (stereo not given)	i	i	i	i	i	/	/	/	/	/	/
COc1cc(O)c(C(CCN2CCCC(C)C2)c2ccc(N(C)C)cc2)c(OC)c1 (stereo not given)	i	i	-7*	i	i	/	/	/	/	i	i	TRPC4 sel inh 2=62%*;TRPC4 spec=i;HEK293 MPD ctr 2-1=i;HEK293 MPD ctr-1=i
COc1cc(CN2CCCC(C(=O)Nc3ccccc3Oc3cccnc3)C2)ccc1F (stereo not given)	i	i	i	i	i	/	/	/	/	/	/
COc1cc(/C=N/NC(=O)c2cc(-c3ccccc3)sc2N)cc(OC)c1OC	i	i	-5*	i	i	i	i	i	53%*	44%*	i
Cc1cccc(NC(=S)NC2CC3CCC(C2)N3Cc2ccco2)c1C (stereo not given)	i	i	i	i	i	/	/	/	/	/	/
CCC(=O)Nc1cccc(-c2cnc3ccccc3n2)c1	i	i	-5.6*	i	i	i	i	i	i	i	i
O=C1CCC(C(=O)O)(c2ccccc2)C1 (stereo not given)	i	i	-5.1*	i	i	i	i	i	i	i	i
Cc1ccc(C(=O)Nc2ccc(N3CCN(C)CC3)cc2)cc1C	i	i	-6.1*	i	i	i	i	-15%*	44%*	42%*	i
COc1cc(OC)c(OC)cc1/C=N/Nc1nc2ccccc2[nH]1	i	i	-5.2*	i	i	i	i	-11%*	i	i	i
COc1ccc(-c2nc(C#N)c(NCCCN(C)C)o2)cc1OC	i	i	-6.4*	i	i	i	i	i	i	i	i
CCCCCCCC(=O)Oc1ccc(C(=O)Nc2cc(C)on2)cc1	i	i	i	i	i	/	/	/	/	/	/
Cc1cccn2c(=O)c3cc(C(=O)NCc4ccco4)c(=N)n(C(C)C)c3nc12	i	i	-8.1*	i	i	/	/	/	/	i	i	TRPC4 sel inh 2=i;TRPC4 spec=-31%*;HEK293 MPD ctr 2-1=i;HEK293 MPD ctr-1=-446%*
CCOC(=O)C(C(=O)OCC)c1c([N+](=O)[O-])c(=O)n2c3c(cccc13)CCC2	i	i	i	i	i	/	/	/	/	/	/
O=C(Nc1ccc(F)c(Cl)c1)C1CC(=O)N(Cc2ccccc2)C1 (stereo not given)	i	i	-6.1*	i	i	i	i	-8.5%*	i	i	i
COc1cccc2c3c(c(C)nc12)CCN3c1ccccc1	i	i	-8.5*	i	i	-182%*	i	-33%*	72%*	68%*	i
CCN(CCNC(=O)C1CCN(S(=O)(=O)c2cccc3nsnc23)CC1)c1ccccc1	i	i	i	i	i	/	/	/	/	/	/
Cc1ccc(S(=O)(=O)N2CCC(=O)N(CCOC(=O)Nc3cccc(Cl)c3)CC2)cc1	i	i	-10*	i	16*	i	i	i	i	108%*	160%*
CC1CCN(S(=O)(=O)c2ccc(Cl)cc2Br)CC1	i	i	i	i	i	/	/	/	/	/	/
COc1ccc(S(=O)(=O)N2CCN(c3cc(-c4ccccc4)nc4ncnn34)CC2)cc1	i	i	i	i	i	/	/	/	/	/	/
Nc1ccc(C(=O)OCC(=O)NC(=O)c2ccccc2)cc1[N+](=O)[O-]	i	i	i	i	i	/	/	/	/	/	/
CCCN(CCC)c1cc(Cl)nc(N)n1	i	i	i	i	i	/	/	/	/	/	/
Cc1cccn2c(=O)c3cc(C(=O)NCCN4CCOCC4)c(=N)n(CCN4CCOCC4)c3nc12	i	i	-7*	i	i	/	/	/	/	66%*	i	TRPC4 sel inh 2=72%*;TRPC4 spec=0.8%*;HEK293 MPD ctr 2-1=-124%*;HEK293 MPD ctr-1=i
CCN(CCn1cccn1)C(=O)c1ccc(OC2CCN(C(=O)COC)CC2)cc1	i	i	i	i	i	/	/	/	/	/	/
COc1cc2c(cc1OC)C(C)N(S(=O)(=O)c1ccc(C)cc1)CC2 (stereo not given)	i	i	-6.9*	i	i	/	/	/	/	i	/	TRPC4 sel inh 2=i;TRPC4 spec=-0.1%*;HEK293 MPD ctr 2-1=i;HEK293 MPD ctr-1=1.0%*
SMILES	TRPC4 inh	TRPC4 potent	TRPC6 inh	TRPC4 act	TRPC6 activator	HEK293 MPD ctr-2	HEK293 MPD ctr 2-2	TRPC4 ctr mod	TRPC4 ctr inh 2	TRPC6 block conf	TRPC6 act confirm	others
CC12CCC(=O)N1C(C(=O)Nc1cc(C(F)(F)F)ccc1N1CCCCC1)CS2 (stereo not given)	i	i	i	i	i	/	/	/	/	/	/
CCN1CC(C)C(O)(c2ccccc2)CC1C (stereo not given)	i	i	-7.2*	i	i	/	/	/	/	i	i	TRPC4 sel inh 2=i;TRPC4 spec=i;HEK293 MPD ctr 2-1=i;HEK293 MPD ctr-1=i
CCOC(=O)CC1C(=O)NCCN1c1nc2ccc(C)cn2c(=O)c1/C=C1\SC(=S)N(CC(C)C)C1=O (stereo not given)	i	i	i	i	i	/	/	/	/	/	/
COCC(=O)N(C)c1nnc(-c2cnccn2)s1	i	i	i	i	i	/	/	/	/	/	/
CC(C)c1nc2c(s1)CCc1onc(-c3cccc([N+](=O)[O-])c3)c1-2	i	i	i	i	i	/	/	/	/	/	/
O=C(c1sccc1-c1ccccc1)N1CCN(S(=O)(=O)c2ccccc2F)CC1	i	i	i	i	i	/	/	/	/	/	/

Compound activity deposited in PubChem by Johns Hopkins Ion Channel Center.
